# According to ChEMBL document CHEMBL1134785, “Synthesis and biological evaluation of prostaglandin-F alkylphosphinic acid derivatives as bone anabolic agents for the treatment of osteoporosis” (J Med Chem, 2001):
# Assays:
# [1] = test system: Rattus norvegicus; experiment: Tissue area (mm) measured Histomorphometrically after a dose of 300 ug/kg in tibial diaphysis; type: functional
# How it was run: (§1)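 Rats on natural chow (1.46% Ca) were bilaterally ovariectomized at 6 months and left untreated for 60 days. They then received once-daily subcutaneous doses for 60 days, with vehicle of acetate-buffered saline, methylcellulose and polysorbate. Xylenol orange (90 mg/kg) was given before treatment and calcein (10 mg/kg) 14 and 4 days before sacrifice. Tibiae were analysed by fluorescent histomorphometry, 6-8 rats/group, ANOVA/LSD vs vehicle.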
# [2] = test system: Rattus norvegicus; experiment: Trabecular no (mm)measured Histomorphometrically after a dose of 100 ug/kg in proximal tibial metaphysis; type: functional, Trabecula
# How it was run: (§2)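 Six-month-old rats were ovariectomized, and 60 days later daily subcutaneous dosing began for 60 days, with vehicle of acetate-buffered saline, methylcellulose and polysorbate. Xylenol orange (90 mg/kg) labelled bone pre-treatment and calcein (10 mg/kg) 14 and 4 days pre-sacrifice. Histomorphometry covered the proximal tibial metaphysis 1-4 mm distal to the growth plate-metaphyseal junction. Groups were 6-8 rats, compared by ANOVA/LSD vs vehicle.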
# [3] = test system: Rattus norvegicus; experiment: Trabecular thickness […] measured Histomorphometrically after a dose of 100 ug/kg in proximal tibial metaphysis; type: functional, Trabecula; how it was run: as §2
# [4] = test system: Rattus norvegicus; experiment: Mineral apposition rate ([…])bone Histomorphometrically after a dose of 30 ug/kg in proximal tibial metaphysis; type: functional
# How it was run: (§3)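 Ovariectomized six-month-old rats, 6-8 per group, were dosed subcutaneously once daily at 0.01–3.0 mg/kg for 60 days, starting 60 days after surgery. Vehicle was acetate-buffered saline, methylcellulose and polyoxyethylenesorbitan monooleate. Labels were xylenol orange 90 mg/kg pretreatment and calcein 10 mg/kg at 14 and 4 days before necropsy. Histomorphometry covered the proximal tibial metaphysis, 1–4 mm distal to the growth plate–metaphyseal junction. ANOVA/LSD versus vehicle.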
# [5] = biological target: Prostaglandin E2 receptor EP2 subtype (Homo sapiens, UniProt P43116); experiment: In vitro binding at EP2 human prostaglandin receptor
# How it was run: (§4)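 Receptors stably expressed in CHO cells, collected 4-5 days after seeding. Membranes made by lysis (Tris, EDTA, protease inhibitors) and 100000g pellet, then resuspended at 1 mg protein/mL in TME. Radioligands at 5 nM: [3H]PGE2 for EP2/EP3/EP4, [3H]Iloprost for IP, [3H]SQ-29548 for TP. Competition binding with filtration and counting.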
# [6] = test system: Rattus norvegicus; experiment: Endosteal mineralizing surface Histomorphometrically after a dose of 300 ug/kg in tibial diaphysis; type: functional
# How it was run: (§5)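 Six-month-old rats, bilaterally ovariectomized, 6-8 per group, on natural chow. After 60 days they received once-daily subcutaneous dosing for 60 days at 0.01–3.0 mg/kg. Vehicle was acetate-buffered saline with methylcellulose and polyoxyethylenesorbitan monooleate. Labels were xylenol orange 90 mg/kg before treatment and calcein 10 mg/kg 14 and 4 days before sacrifice. Tibial histomorphometry was read under fluorescent light, with ANOVA/LSD versus vehicle.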
# [7] = test system: Rattus norvegicus; experiment: Bone Volume /Tissue Volume (%)measured Histomorphometrically after a dose of 100 ug/kg in proximal tibial metaphysis; type: functional; details: at 100 µg/kg
# [8] = test system: Rattus norvegicus; experiment: connectivity density (mm-3) using micro Computed Tomography(CT) after a does of 1000 ug/kg in Vertebral Bone; type: functional
# How it was run: (§6)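 Rats were ovariectomized at 6 months of age and, after 60 days, dosed subcutaneously once daily for 60 days, with vehicle of acetate-buffered saline, methylcellulose and polysorbate. At necropsy the fifth lumbar vertebra was scanned by micro-CT to obtain cancellous architecture. Groups were 6-8 rats; results were compared to vehicle by ANOVA with least significant difference test.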
# [9] = test system: Rattus norvegicus; experiment: Periosteal mineralizing surface (%) measured Histomorphometrically after a dose of 1000 ug/kg in tibial diaphysis; type: functional; how it was run: as §1
# [10] = test system: Rattus norvegicus; experiment: Derived trabecular thickness (um) measured using micro Computed Tomography(CT) after a dose of 10 ug/kg in Vertebral Bone; type: functional, Trabecula
# How it was run: (§7)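 Micro-CT of the fifth lumbar vertebra, measuring cancellous bone volume and architecture. Rats were 6 months old, OVX 60 days before treatment, then dosed daily for 60 days. Test-agent doses were 10–3000 µg/kg, given as a once-daily subcutaneous injection; 6 mg/kg/day was given to the positive-control group. Groups were compared with vehicle by ANOVA plus LSD test.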
# [11] = test system: Rattus norvegicus; experiment: Bone Volume /Tissue Volume (%)measured using micro Computed Tomography(CT) after a dose of 3000 ug/kg in Vertebral Bone; type: functional; details: at 3000 µg/kg
# [12] = test system: Rattus norvegicus; experiment: Mineral apposition rate ([…])bone measured Histomorphometrically after a dose of 100 ug/kg in proximal tibial metaphysis; type: functional; how it was run: as §3
# [13] = test system: Rattus norvegicus; experiment: Directly measured thickness(um) using micro Computed Tomography(CT) after a dose of 3000 ug/kg in Vertebral Bone; type: functional; how it was run: as §7
# [14] = test system: Rattus norvegicus; experiment: Mineral apposition rate ([…])bone measured Histomorphometrically after a dose of 30 ug/kg in tibial diaphysis; type: functional; how it was run: as §5
# [15] = test system: Rattus norvegicus; experiment: Trabecular thickness […] measured Histomorphometrically after a dose of 1000 ug/kg in proximal tibial metaphysis; type: functional, Trabecula; how it was run: as §2
# [16] = test system: Rattus norvegicus; experiment: Tissue area (mm) measured Histomorphometrically after a dose of 100 ug/kg in tibial diaphysis; type: functional; how it was run: as §1
# [17] = test system: Rattus norvegicus; experiment: Bone formation rate/tissue volume (%/year) bone measured histomorphometrically after a dose of 300 ug/kg in proximal tibial metaphysis; type: functional; details: at 300 µg/kg
# [18] = test system: Rattus norvegicus; experiment: Marrow area (mm) measured Histomorphometrically after a dose of 30 ug/kg in tibial diaphysis; type: functional; how it was run: as §5
# [19] = test system: Rattus norvegicus; experiment: Trabecular no (mm)measured Histomorphometrically after a dose of 300 ug/kg in proximal tibial metaphysis; type: functional, Trabecula; how it was run: as §2
# [20] = test system: Rattus norvegicus; experiment: connectivity density (mm-3) using micro Computed Tomography(CT) after a does of 300 ug/kg in Vertebral Bone; type: functional; how it was run: as §6
# [21] = test system: Rattus norvegicus; experiment: Derived trabecular no (mm-1)measured using micro Computed Tomography(CT) after a dose of 1000 ug/kg in Vertebral Bone; type: functional, Trabecula; how it was run: as §7
# [22] = test system: Rattus norvegicus; experiment: connectivity density using micro Computed Tomography(CT) after a dose of 100 ug/kg in Vertebral Bone; type: functional; how it was run: as §6
# [23] = test system: Rattus norvegicus; experiment: Directly measured thickness(um) using micro Computed Tomography(CT) after a dose of 100 ug/kg in Vertebral Bone; type: functional; how it was run: as §7
# [24] = test system: Rattus norvegicus; experiment: Bone formation rate/tissue volume (%/year)bone measured Histomorphometrically after a dose of 10 ug/kg in proximal tibial metaphysis; type: functional; details: at 10 µg/kg
# [25] = test system: Rattus norvegicus; experiment: Mineral apposition rate ([…])bone measured Histomorphometrically after a dose of 3000 ug/kg in proximal tibial metaphysis; type: functional; how it was run: as §3
# [26] = test system: Rattus norvegicus; experiment: Trabecular no (mm)measured Histomorphometrically after a dose of 10 ug/kg in proximal tibial metaphysis; type: functional, Trabecula; how it was run: as §2
# [27] = test system: Rattus norvegicus; experiment: connectivity density (mm-3) using micro Computed Tomography(CT) after a does of 3000 ug/kg in Vertebral Bone; type: functional; how it was run: as §6
# [28] = biological target: Prostaglandin E2 receptor EP4 subtype (Homo sapiens, UniProt P35408); experiment: In vitro binding at EP4 human prostaglandin receptor using [3H]PGE-2 as radioligand; how it was run: as §4
# [29] = test system: Rattus norvegicus; experiment: Derived trabecular no […]measured using micro Computed Tomography(CT) after a dose of 300 ug/kg in Vertebral Bone; type: functional, Trabecula; how it was run: as §7
# [30] = test system: Rattus norvegicus; experiment: Periosteal mineral apposition rate ([…]) measured Histomorphometrically after a dose of 30 ug/kg in tibial diaphysis; type: functional; how it was run: as §5
# [31] = test system: Rattus norvegicus; experiment: Directly measured thickness(um) using micro Computed Tomography(CT) after a dose of 300 ug/kg in Vertebral Bone; type: functional; how it was run: as §7
# [32] = test system: Rattus norvegicus; experiment: Directly measured thickness(um) using micro Computed Tomography(CT) after a dose of 10 ug/kg in Vertebral Bone; type: functional; how it was run: as §7
# Chain of Prostaglandin E2 receptor EP2 subtype (P43116 whole entry): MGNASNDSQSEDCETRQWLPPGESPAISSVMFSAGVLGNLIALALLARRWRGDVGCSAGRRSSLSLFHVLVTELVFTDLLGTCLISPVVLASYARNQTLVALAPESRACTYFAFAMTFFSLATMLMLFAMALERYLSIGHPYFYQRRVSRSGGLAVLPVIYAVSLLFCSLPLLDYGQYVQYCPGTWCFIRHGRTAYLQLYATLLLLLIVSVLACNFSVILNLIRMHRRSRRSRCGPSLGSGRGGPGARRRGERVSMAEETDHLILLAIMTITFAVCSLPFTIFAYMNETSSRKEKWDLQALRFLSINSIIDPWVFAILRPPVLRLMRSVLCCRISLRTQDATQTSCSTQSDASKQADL
# Chain of Prostaglandin E2 receptor EP4 subtype (P35408 whole entry): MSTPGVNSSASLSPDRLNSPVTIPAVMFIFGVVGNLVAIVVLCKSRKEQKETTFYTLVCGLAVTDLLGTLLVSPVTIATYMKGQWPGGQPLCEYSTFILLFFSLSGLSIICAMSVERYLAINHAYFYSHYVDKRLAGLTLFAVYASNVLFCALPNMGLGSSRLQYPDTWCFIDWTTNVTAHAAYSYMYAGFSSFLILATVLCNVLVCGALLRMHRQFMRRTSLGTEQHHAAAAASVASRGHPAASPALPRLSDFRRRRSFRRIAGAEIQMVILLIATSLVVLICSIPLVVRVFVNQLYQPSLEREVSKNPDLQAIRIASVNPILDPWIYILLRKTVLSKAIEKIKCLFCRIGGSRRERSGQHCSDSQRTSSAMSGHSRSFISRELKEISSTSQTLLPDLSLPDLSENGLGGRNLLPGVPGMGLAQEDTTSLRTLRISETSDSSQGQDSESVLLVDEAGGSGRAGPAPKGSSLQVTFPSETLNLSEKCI
compound,measurement,setting,value
CP(=O)(O)CCC/C=C\C[C@@H]1[C@@H](/C=C/[C@@H](O)COc2ccccc2)[C@H](O)C[C@@H]1O,Tissue area,[1],5.01 mm
same,Trabecular no.,[2],1.28 1/mm
same,Trabecular thickness,[3],45.5 µm
same,Mineral apposition rate,[4],1.09 µm/day
same,IC50,[5],> 10 µM
same,Endosteal mineralizing surface,[6],29.02%
same,Activity,[7],5.84%
same,Connectivity density,[8],59.66 mm**-3
same,Periosteal mineralizing surface,[9],10.35%
same,Derived trabecular thickness,[10],73 µm
same,Activity,[11],39.48%
same,Mineral apposition rate,[12],0.87 µm/day
same,Directly measured thickness,[13],134 µm
same,Mineral apposition rate,[14],0.88 µm/day
same,Trabecular thickness,[15],56.7 µm
same,Tissue area,[16],4.95 mm
same,Activity,[17],18.03%
same,Marrow area,[18],0.87 mm²
same,Trabecular no.,[19],1.27 1/mm
same,Connectivity density,[20],66.71 mm**-3
same,Derived trabecular number,[21],4.59 mm-1
same,Connectivity density,[22],68.1 mm**-3
same,Directly measured thickness,[23],127 µm
same,Activity,[24],9.81%
same,Mineral apposition rate,[25],0.94 µm/day
same,Trabecular no.,[26],0.58 1/mm
same,Connectivity density,[27],55.9 mm**-3
same,IC50,[28],> 10 µM
same,Derived trabecular number,[29],4.86 mm-1
same,Periosteal mineral apposition rate,[30],0.31 µm/day
same,Directly measured thickness,[31],127 µm
same,Directly measured thickness,[32],118 µm
